From ChEMBL document CHEMBL4261516, “Design, synthesis and pharmacological evaluation of new 2-oxo-quinoline derivatives containing α-aminophosphonates as potential antitumor agents” (Medchemcomm, 2017)

Legend:
SK-OV-3 = test: Cytotoxicity against human SKOV3 cells after 48 hrs by MTT assay; format: functional, cell-based; settings: SK-OV-3, 48 h
Method in brief: (§1)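 HepG2, SK-OV-3, NCI-H460 and HL 7702 lines grown as monolayers in DMEM with 10% FBS plus penicillin/streptomycin at 37 °C, 5% CO2. Exponentially growing cells were seeded and exposed to the indicated concentrations for 48 h. MTT was then added for 4 h at 37 °C, formazan was dissolved in DMSO, and OD was read at 490 nm. Each concentration was run in triplicate wells, with three independent runs per line.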

L02 = test: Cytotoxicity against human HL-7702 cells after 48 hrs by MTT assay; format: cell-based; settings: L02, 48 h; method in brief: as §1
HepG2 = test: Cytotoxicity against human HepG2 cells after 48 hrs by MTT assay; format: functional, cell-based; settings: HepG2, 48 h; method in brief: as §1
NCI-H460 = test: Cytotoxicity against human NCI-H460 cells after 48 hrs by MTT assay; format: functional, cell-based; settings: NCI-H460, 48 h; method in brief: as §1

O=c1[nH]cc(F)c(=O)[nH]1 [FLUOROURACIL]
IC50 (SK-OV-3): 26.3 µM | IC50 (L02): 58.7 µM

CCOP(=O)(OCC)C(Nc1ccc([N+](=O)[O-])cc1)c1cc2cc(OC)ccc2[nH]c1=O (configuration not stated)
IC50 (HepG2): 20.8 µM | IC50 (SK-OV-3): 25.1 µM | IC50 (NCI-H460): 44.6 µM | IC50 (L02): > 100 µM

CCOP(=O)(OCC)C(Nc1ccc(C)cc1)c1cc2ccccc2[nH]c1=O (configuration not stated)
IC50 (HepG2): 67.3 µM | IC50 (SK-OV-3): 66.8 µM | IC50 (NCI-H460): > 100 µM | IC50 (L02): > 100 µM

CCOP(=O)(Cc1ccc(/N=C/c2cc3cc(OC)ccc3[nH]c2=O)cc1)OCC
IC50 (HepG2): 17.3 µM | IC50 (SK-OV-3): 53 µM | IC50 (NCI-H460): > 100 µM | IC50 (L02): > 100 µM

CCOP(=O)(OCC)C(Nc1ccc(C(F)(F)F)cc1)c1cc2cc(C)ccc2[nH]c1=O (configuration not stated)
IC50 (HepG2): 68.1 µM | IC50 (SK-OV-3): 191 µM | IC50 (NCI-H460): > 100 µM | IC50 (L02): > 100 µM

CCOP(=O)(OCC)C(Nc1ccc(F)cc1)c1cc2ccccc2[nH]c1=O (configuration not stated)
IC50 (HepG2): 37.2 µM | IC50 (SK-OV-3): 41 µM | IC50 (NCI-H460): > 100 µM | IC50 (L02): > 100 µM

CCOP(=O)(OCC)C(Nc1ccc(F)cc1)c1cc2cc(OC)ccc2[nH]c1=O (configuration not stated)
IC50 (HepG2): 58.9 µM | IC50 (SK-OV-3): 270 µM | IC50 (NCI-H460): > 100 µM | IC50 (L02): > 100 µM

CCCCNC(c1cc2ccccc2[nH]c1=O)P(=O)(OCC)OCC (configuration not stated)
IC50 (HepG2): 61.4 µM | IC50 (SK-OV-3): 38.3 µM | IC50 (NCI-H460): > 100 µM | IC50 (L02): > 100 µM

CCOP(=O)(OCC)C(Nc1cccc(C)c1)c1cc2cc(OC)ccc2[nH]c1=O (configuration not stated)
IC50 (HepG2): 45.5 µM | IC50 (SK-OV-3): 73 µM | IC50 (NCI-H460): > 100 µM | IC50 (L02): > 100 µM

CCCCNC(c1cc2cc(OC)ccc2[nH]c1=O)P(=O)(OCC)OCC (configuration not stated)
IC50 (HepG2): 43.2 µM | IC50 (SK-OV-3): 58.2 µM | IC50 (NCI-H460): > 100 µM | IC50 (L02): > 100 µM

O=Cc1cc2cc3c(cc2[nH]c1=O)OCO3
IC50 (HepG2): > 200 µM | IC50 (SK-OV-3): > 200 µM | IC50 (NCI-H460): > 200 µM | IC50 (L02): > 100 µM

CCOP(=O)(OCC)C(Nc1ccc([N+](=O)[O-])cc1)c1cc2cc3c(cc2[nH]c1=O)OCO3 (configuration not stated)
IC50 (HepG2): 44 µM | IC50 (SK-OV-3): 28.2 µM | IC50 (NCI-H460): > 100 µM | IC50 (L02): > 100 µM

COc1ccc2[nH]c(=O)c(C=O)cc2c1
IC50 (HepG2): > 200 µM | IC50 (SK-OV-3): > 200 µM | IC50 (NCI-H460): > 200 µM | IC50 (L02): > 100 µM

CCOP(=O)(OCC)C(Nc1ccccc1)c1cc2cc(OC)ccc2[nH]c1=O (configuration not stated)
IC50 (HepG2): 60.8 µM | IC50 (SK-OV-3): 54.7 µM | IC50 (NCI-H460): > 100 µM | IC50 (L02): > 100 µM

CCOP(=O)(Cc1ccc(/N=C/c2cc3cc4c(cc3[nH]c2=O)OCO4)cc1)OCC
IC50 (HepG2): 28.9 µM | IC50 (SK-OV-3): 47.9 µM | IC50 (NCI-H460): > 100 µM | IC50 (L02): > 100 µM

O=Cc1cc2ccccc2[nH]c1=O
IC50 (HepG2): > 200 µM | IC50 (SK-OV-3): > 200 µM | IC50 (NCI-H460): > 200 µM | IC50 (L02): > 100 µM

CCOP(=O)(OCC)C(Nc1cccc(C)c1)c1cc2ccccc2[nH]c1=O (configuration not stated)
IC50 (HepG2): 65.5 µM | IC50 (SK-OV-3): 56 µM | IC50 (NCI-H460): > 100 µM | IC50 (L02): > 100 µM

CCOP(=O)(OCC)C(Nc1ccccc1)c1cc2ccccc2[nH]c1=O (configuration not stated)
IC50 (HepG2): 46.3 µM | IC50 (SK-OV-3): 54.1 µM | IC50 (NCI-H460): > 100 µM | IC50 (L02): > 100 µM

CCCCNC(c1cc2cc(C)ccc2[nH]c1=O)P(=O)(OCC)OCC (configuration not stated)
IC50 (HepG2): 39.2 µM | IC50 (SK-OV-3): 130 µM | IC50 (NCI-H460): > 100 µM | IC50 (L02): > 100 µM

CCOP(=O)(OCC)C(Nc1ccc(C)cc1)c1cc2cc(OC)ccc2[nH]c1=O (configuration not stated)
IC50 (HepG2): 57.6 µM | IC50 (SK-OV-3): 60 µM | IC50 (NCI-H460): > 100 µM | IC50 (L02): > 100 µM

CCOP(=O)(OCC)C(Nc1cccc(C)c1)c1cc2cc3c(cc2[nH]c1=O)OCO3 (configuration not stated)
IC50 (HepG2): > 100 µM | IC50 (SK-OV-3): > 100 µM | IC50 (NCI-H460): > 100 µM | IC50 (L02): > 100 µM

CCOP(=O)(OCC)C(Nc1ccc([N+](=O)[O-])cc1)c1cc2cc(C)ccc2[nH]c1=O (configuration not stated)
IC50 (HepG2): 35.6 µM | IC50 (SK-OV-3): > 200 µM | IC50 (NCI-H460): > 100 µM | IC50 (L02): > 100 µM

CCOP(=O)(Cc1ccc(/N=C/c2cc3ccccc3[nH]c2=O)cc1)OCC
IC50 (HepG2): 17.9 µM | IC50 (SK-OV-3): 36 µM | IC50 (NCI-H460): 57.9 µM | IC50 (L02): > 100 µM

CCOP(=O)(OCC)C(Nc1ccc(C(F)(F)F)cc1)c1cc2ccccc2[nH]c1=O (configuration not stated)
IC50 (HepG2): 39.1 µM | IC50 (SK-OV-3): 25.8 µM | IC50 (NCI-H460): > 100 µM | IC50 (L02): > 100 µM

CCOP(=O)(OCC)C(Nc1ccc(F)cc1)c1cc2cc3c(cc2[nH]c1=O)OCO3 (configuration not stated)
IC50 (HepG2): 38 µM | IC50 (SK-OV-3): 26.2 µM | IC50 (NCI-H460): 59.6 µM | IC50 (L02): > 100 µM

CCOP(=O)(OCC)C(Nc1ccc(C)cc1)c1cc2cc(C)ccc2[nH]c1=O (configuration not stated)
IC50 (HepG2): 37.6 µM | IC50 (SK-OV-3): 37.2 µM | IC50 (NCI-H460): > 100 µM | IC50 (L02): > 100 µM

CCOP(=O)(OCC)C(Nc1ccc(F)cc1)c1cc2cc(C)ccc2[nH]c1=O (configuration not stated)
IC50 (HepG2): 46.2 µM | IC50 (SK-OV-3): 30.3 µM | IC50 (NCI-H460): > 100 µM | IC50 (L02): > 100 µM

CCOP(=O)(OCC)C(Nc1ccc(C(F)(F)F)cc1)c1cc2cc(OC)ccc2[nH]c1=O (configuration not stated)
IC50 (HepG2): 40.1 µM | IC50 (SK-OV-3): 102 µM | IC50 (NCI-H460): > 100 µM | IC50 (L02): > 100 µM

CCOP(=O)(OCC)C(Nc1ccc(C)cc1)c1cc2cc3c(cc2[nH]c1=O)OCO3 (configuration not stated)
IC50 (HepG2): 43.1 µM | IC50 (SK-OV-3): 48.9 µM | IC50 (NCI-H460): > 100 µM | IC50 (L02): > 100 µM

CCOP(=O)(OCC)C(Nc1ccc([N+](=O)[O-])cc1)c1cc2ccccc2[nH]c1=O (configuration not stated)
IC50 (HepG2): 75.2 µM | IC50 (SK-OV-3): 30 µM | IC50 (NCI-H460): > 100 µM | IC50 (L02): > 100 µM

CCOP(=O)(OCC)C(Nc1ccc(C(F)(F)F)cc1)c1cc2cc3c(cc2[nH]c1=O)OCO3 (configuration not stated)
IC50 (HepG2): 79 µM | IC50 (SK-OV-3): 22.4 µM | IC50 (NCI-H460): > 100 µM | IC50 (L02): > 100 µM

Cc1ccc2[nH]c(=O)c(C=O)cc2c1
IC50 (HepG2): > 200 µM | IC50 (SK-OV-3): > 200 µM | IC50 (NCI-H460): > 200 µM | IC50 (L02): > 100 µM

CCCCNC(c1cc2cc3c(cc2[nH]c1=O)OCO3)P(=O)(OCC)OCC (configuration not stated)
IC50 (HepG2): 46.3 µM | IC50 (SK-OV-3): 37.2 µM | IC50 (NCI-H460): 47.9 µM | IC50 (L02): > 100 µM

CCOP(=O)(OCC)C(Nc1cccc(C)c1)c1cc2cc(C)ccc2[nH]c1=O (configuration not stated)
IC50 (HepG2): 46 µM | IC50 (SK-OV-3): 342 µM | IC50 (NCI-H460): > 100 µM | IC50 (L02): > 100 µM

CCOP(=O)(OCC)C(Nc1ccccc1)c1cc2cc(C)ccc2[nH]c1=O (configuration not stated)
IC50 (HepG2): 39.6 µM | IC50 (SK-OV-3): 69.4 µM | IC50 (NCI-H460): > 100 µM | IC50 (L02): > 100 µM

CCOP(=O)(OCC)C(Nc1ccccc1)c1cc2cc3c(cc2[nH]c1=O)OCO3 (configuration not stated)
IC50 (HepG2): 45.2 µM | IC50 (SK-OV-3): 65 µM | IC50 (NCI-H460): > 100 µM | IC50 (L02): > 100 µM
